Assay results as given in ChEMBL document CHEMBL5661968, “Antitumor activity of ZSTK474, a new phosphatidylinositol 3-kinase inhibitor” (J Natl Cancer Inst, 2006).
The source made the active and inactive calls. The rule behind the calls is not given here.

Experiments:
[1] = tested on: SNB-75; test: Growth inhibition of human SNB-75 cells measured after 48 hrs by sulforhodamine B assay; assay type: functional
Summary of the method: (§1)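 JFCR39 panel lines were grown in RPMI 1640 with 5% FBS, penicillin and streptomycin at 37 °C in 5% CO2. After 48 h of drug exposure, total cellular protein was measured by sulforhodamine B staining. GI50 was calculated by a previously described method.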

[2] = biological target: Dual specificity mitogen-activated protein kinase kinase 1 (Homo sapiens) (UniProt Q02750); test: Inhibition of MEK1 phosphorylation at Ser-217/221 residues in human A549 cells measured after 3 hrs by immunoblotting analysis; conditions: dose <= 2.0 µM
Sequence of Dual specificity mitogen-activated protein kinase kinase 1 (Homo sapiens) (Q02750 whole entry): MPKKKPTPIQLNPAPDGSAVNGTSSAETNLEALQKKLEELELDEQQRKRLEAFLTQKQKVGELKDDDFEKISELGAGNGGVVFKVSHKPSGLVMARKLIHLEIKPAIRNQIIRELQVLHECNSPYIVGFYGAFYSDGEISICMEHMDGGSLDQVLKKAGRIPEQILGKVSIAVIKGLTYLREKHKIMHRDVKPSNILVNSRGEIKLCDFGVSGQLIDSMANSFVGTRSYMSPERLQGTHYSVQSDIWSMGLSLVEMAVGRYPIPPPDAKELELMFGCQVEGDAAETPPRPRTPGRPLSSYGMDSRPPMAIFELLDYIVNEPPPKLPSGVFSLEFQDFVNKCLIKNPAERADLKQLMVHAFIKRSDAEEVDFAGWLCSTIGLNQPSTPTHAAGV

[3] = […] toxicity in nude mouse xenografted with human A549 cells assessed as change in body weight at 800 mg/kg, po administered on day 0 to 13 except for day 3 and 10 measured after 28 days; assay type: organism-based; conditions: in vivo, 672 h, time 28 day
[4] = tested on: OVCAR-4; test: Growth inhibition of human OVCAR-4 cells measured after 48 hrs by sulforhodamine B assay; assay type: functional; summary of the method: as §1
[5] = tested on: NCI-H23; test: Growth inhibition of human NCI-H23 cells measured after 48 hrs by sulforhodamine B assay; assay type: functional; summary of the method: as §1
[6] = tested on: MKN-74; test: Growth inhibition of human MKN74 cells measured after 48 hrs by sulforhodamine B assay; assay type: functional; summary of the method: as §1
[7] = tested on: MCF7; test: Growth inhibition of human MCF7 cells measured after 48 hrs by sulforhodamine B assay; assay type: functional; summary of the method: as §1
[8] = tested on: DMS-273; test: Growth inhibition of human DMS-273 cells measured after 48 hrs by sulforhodamine B assay; assay type: functional; summary of the method: as §1
[9] = Growth inhibition of human HBC4 cells measured after 48 hrs by sulforhodamine B assay; assay type: functional; summary of the method: as §1
[10] = Residual PI3K activity in human A549 cell lysate at 1 uM preincubated with compound for 5 mins followed by [gamma-32p]-ATP addition measured after 20 mins by immunoprecipitation based liquid scintillation spectroscopic analysis relative to control; conditions: A549, 25 min
[11] = tested on: NCI-H460; test: Growth inhibition of human NCI-H460 cells measured after 48 hrs by sulforhodamine B assay; assay type: functional; summary of the method: as §1
[12] = tested on: SK-OV-3; test: Growth inhibition of human SK-OV-3 cells measured after 48 hrs by sulforhodamine B assay; assay type: functional; summary of the method: as §1
[13] = tested on: PC-3; test: Antitumor activity against human PC-3 cells xenografted in nude mouse assessed as inhibition of tumor growth at 400 mg/kg, po administered on day 0 to 13 except for day 3 and 10 measured after 14 days; assay type: functional, organism-based; conditions: time 14.0 day
Summary of the method: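 Female BALB/c-background nude mice were implanted s.c. with 3 × 3 × 3 mm tumor fragments. At 100–300 mm3 tumor volume (day 0), groups of five were randomized and dosed orally at 400 mg/kg on days 0–13, skipping days 3 and 10. Caliper volume was (L×W2)/2, relative to day 0 (RTV). T/C% on day 14 = 100 × mean treated RTV / mean control RTV.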

[14] = Toxicity in nude mouse xenografted with human PC-3 cells assessed as change in body weight at 400 mg/kg, po administered on day 0 to 13 except for day 3 and 10 measured after 28 days (reference value: 17 %); assay type: organism-based; conditions: in vivo, 672 h, time 28 day
[15] = biological target: Dual specificity mitogen-activated protein kinase kinase 2 (Homo sapiens) (UniProt P36507); test: Inhibition of MEK2 phosphorylation at Ser-217/221 residues in human A549 cells measured after 3 hrs by immunoblotting analysis; conditions: dose <= 2.0 µM
Sequence of Dual specificity mitogen-activated protein kinase kinase 2 (Homo sapiens) (P36507 whole entry): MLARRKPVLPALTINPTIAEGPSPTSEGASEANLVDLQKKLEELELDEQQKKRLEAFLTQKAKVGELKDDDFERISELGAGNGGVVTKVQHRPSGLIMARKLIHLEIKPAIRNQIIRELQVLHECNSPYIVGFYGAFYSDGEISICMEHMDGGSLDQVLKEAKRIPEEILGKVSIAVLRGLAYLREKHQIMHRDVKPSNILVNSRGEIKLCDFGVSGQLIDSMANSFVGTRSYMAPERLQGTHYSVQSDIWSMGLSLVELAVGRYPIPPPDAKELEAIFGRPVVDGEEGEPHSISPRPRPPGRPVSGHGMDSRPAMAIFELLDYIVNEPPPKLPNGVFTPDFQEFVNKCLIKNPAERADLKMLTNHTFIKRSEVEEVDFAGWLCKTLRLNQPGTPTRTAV

[16] = Toxicity in nude mouse xenografted with human A549 cells assessed as change in body weight at 800 mg/kg, po administered on day 0 to 13 except for day 3 and 10 measured after 28 days (reference value: 14 %); assay type: organism-based; conditions: in vivo, 672 h, time 28 day
[17] = Growth inhibition of human BSY1 cells measured after 48 hrs by sulforhodamine B assay; assay type: functional; conditions: BSY-1; summary of the method: as §1
[18] = biological target: Forkhead box protein O1 (Homo sapiens) (UniProt Q12778); test: Inhibition of FKHR phosphorylation at Thr-24 residue in human A549 cells measured after 3 hrs by immunoblotting analysis; assay type: cell-based; conditions: dose <= 2.0 µM
Sequence of Forkhead box protein O1 (Homo sapiens) (Q12778 whole entry): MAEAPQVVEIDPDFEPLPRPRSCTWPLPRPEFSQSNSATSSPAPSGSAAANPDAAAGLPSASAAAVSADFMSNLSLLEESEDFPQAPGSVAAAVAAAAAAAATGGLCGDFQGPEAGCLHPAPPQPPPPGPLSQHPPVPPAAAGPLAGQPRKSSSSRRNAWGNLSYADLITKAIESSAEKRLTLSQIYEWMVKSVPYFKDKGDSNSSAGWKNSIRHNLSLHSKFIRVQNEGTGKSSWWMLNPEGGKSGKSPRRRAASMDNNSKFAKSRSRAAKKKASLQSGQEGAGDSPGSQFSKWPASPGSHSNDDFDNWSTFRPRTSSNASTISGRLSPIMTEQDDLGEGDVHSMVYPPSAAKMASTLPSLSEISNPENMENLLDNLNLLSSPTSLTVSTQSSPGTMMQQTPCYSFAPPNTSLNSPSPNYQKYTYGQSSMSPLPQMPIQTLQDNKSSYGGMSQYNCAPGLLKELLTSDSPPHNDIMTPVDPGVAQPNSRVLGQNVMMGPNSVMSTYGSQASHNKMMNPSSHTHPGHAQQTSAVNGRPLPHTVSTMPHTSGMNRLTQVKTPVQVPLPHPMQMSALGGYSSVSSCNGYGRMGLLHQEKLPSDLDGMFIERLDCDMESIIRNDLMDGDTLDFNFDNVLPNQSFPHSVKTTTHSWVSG
Summary of the method: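 A549 cells treated over 0 to 2.0 μM; lysed in 10 mM Tris–HCl pH 7.4, 50 mM NaCl, NaF, pyrophosphate, vanadate, EDTA, protease inhibitors, 0.5% NP-40, 0.1% SDS; proteins resolved by SDS-PAGE, blotted to PVDF, probed with phospho-specific antibodies, HRP secondary, ECL detection.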

[19] = tested on: HT-29; test: Growth inhibition of human HT-29 cells measured after 48 hrs by sulforhodamine B assay; assay type: functional; summary of the method: as §1
[20] = tested on: LOX IMVI; test: Growth inhibition of human LOX IMVI cells measured after 48 hrs by sulforhodamine B assay; assay type: functional; summary of the method: as §1
[21] = tested on: U-251; test: Growth inhibition of human U-251 cells measured after 48 hrs by sulforhodamine B assay; assay type: functional; summary of the method: as §1
[22] = tested on: MEF; test: Inhibition of PI3K in platelet-derived growth factor induced mouse MEF cells assessed as reduction in membrane ruffling at 1 uM preincubated with compound for 15 mins followed by induction by immunoprecipitation based liquid scintillation spectroscopic analysis; assay type: cell-based
Summary of the method: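 Murine embryonic fibroblasts treated with or without 1 μM compound for 15 min, stimulated with PDGF (10 ng/mL) for 5 min, fixed in 3% formaldehyde 30 min at room temperature, permeabilized with 0.1% Triton X-100, F-actin stained with TRITC-phalloidin (0.1 μg/mL), viewed by fluorescence microscopy.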

[23] = tested on: RXF 631; test: Growth inhibition of human RXF 631 cells measured after 48 hrs by sulforhodamine B assay; assay type: functional; summary of the method: as §1
[24] = biological target: Glycogen synthase kinase-3 beta (Homo sapiens) (UniProt P49841); test: Inhibition of GSK-3beta phosphorylation at Ser9 residue in human A549 cells at 0.5 uM measured after 30 mins by Western blotting analysis; assay type: cell-based
Sequence of Glycogen synthase kinase-3 beta (Homo sapiens) (P49841 whole entry, looked up): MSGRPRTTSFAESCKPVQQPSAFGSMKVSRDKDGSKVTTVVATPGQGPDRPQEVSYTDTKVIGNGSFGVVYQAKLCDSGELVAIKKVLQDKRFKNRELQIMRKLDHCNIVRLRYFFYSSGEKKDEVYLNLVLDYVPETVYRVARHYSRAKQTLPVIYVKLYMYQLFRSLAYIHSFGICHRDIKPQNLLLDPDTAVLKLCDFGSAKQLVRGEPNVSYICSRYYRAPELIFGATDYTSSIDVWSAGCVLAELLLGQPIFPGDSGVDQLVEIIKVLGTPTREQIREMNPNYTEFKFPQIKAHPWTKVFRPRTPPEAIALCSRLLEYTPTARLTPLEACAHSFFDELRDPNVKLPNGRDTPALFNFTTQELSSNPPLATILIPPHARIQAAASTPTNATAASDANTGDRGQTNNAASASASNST

[25] = tested on: B16-F10; test: Antitumor activity against mouse B16-F10 cells implanted in BDF1 mouse assessed as tumor size relative to control (T/C) at 100 mg/kg, po administered daily measured after 14 days; conditions: 336 h
[26] = tested on: SNB-78; test: Growth inhibition of human SNB-78 cells measured after 48 hrs by sulforhodamine B assay; assay type: functional; summary of the method: as §1
[27] = tested on: SF-295; test: Growth inhibition of human SF-295 cells measured after 48 hrs by sulforhodamine B assay; assay type: functional; summary of the method: as §1
[28] = tested on: B16-F10; test: Antitumor activity against mouse B16-F10 cells implanted in BDF1 mouse assessed as tumor size relative to control (T/C) at 400 mg/kg, po administered daily measured after 14 days; conditions: 336 h
[29] = tested on: MEF; test: Inhibition of PI3K in platelet-derived growth factor induced mouse MEF cells assessed as reduction in PIP3 formation at 1 uM preincubated with compound for 15 mins followed by induction by immunoprecipitation based liquid scintillation spectroscopic analysis; assay type: cell-based
Summary of the method: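 Murine embryonic fibroblasts labelled 4 h at 37 °C in phosphate-free DMEM with 25 mM HEPES pH 7.4 and [32P]orthophosphate (0.1 mCi/mL); 1 μM compound for 15 min before PDGF (10 ng/mL) stimulation; PIP3 formation measured.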

[30] = tested on: MKN-28; test: Growth inhibition of human MKN-28 cells measured after 48 hrs by sulforhodamine B assay; assay type: functional; summary of the method: as §1

FC(F)c1nc2ccccc2n1-c1nc(N2CCOCC2)nc(N2CCOCC2)n1 [ZSTK-474]
GI50 [1]: 45.7 nM | inhibition [2]: inactive | Activity [3]: Non-Toxic | GI50 [4]: 182 nM | GI50 [5]: 339 nM | GI50 [6]: 617 nM | GI50 [7]: 45.7 nM | GI50 [8]: 224 nM | GI50 [9]: 240 nM | level, % of control at 1 µM [10]: 4.7% | GI50 [11]: 468 nM | GI50 [12]: 331 nM | Activity [13]: Active | Activity [14]: 17% | inhibition [15]: inactive | Activity [16]: Non-Toxic | GI50 [17]: 93.3 nM | inhibition [18]: Dose-Dependent Effect | GI50 [19]: 447 nM | GI50 [20]: 457 nM | GI50 [21]: 1100 nM | inhibition [22]: Active | GI50 [23]: 724 nM | inhibition [24]: Active | T/C at 100 mg/kg [25]: 28.5% | GI50 [26]: 55 nM | GI50 [27]: 186 nM | T/C at 400 mg/kg [28]: 4.9% | inhibition [29]: Active | GI50 [30]: 1350 nM
